Bioassay records: PubChem, Broad Institute
CaV13 ICDI inh: Disruptors of the CACNA1D IQ motif to Ca2+-dependent inactivation inhibitor domain association, primary screening, Förster resonance energy transfer in intact living … | HEK cells, CFP/YFP FRET ICDI-IQ, plate reader, 10 min; percent FRET-ratio fall versus neutral wells | inhibition, % at 12.3 µM | 340,000 compounds, 0.098% hits;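 active means mean replicate inhibition of at least 30% and at least 1% of replicates passing that level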;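 further: 0% = median of the neutral control wells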
Cneo AK release: Cryptococcus neoformans lysis via adenylate kinase release; C. neoformans lysis, adenylate kinase release luminescence, 4 h; normalised: neutral wells 0, clomiphene wells 100; lysis activity, % at 15 µM; 360,000 compounds, 0.2% hits; AID 651654;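 active means mean lysis activity across replicates of at least 80%, whatever share of replicates individually reach that level; inactive means mean lysis activity below 80%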
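Signal: Adenylate kinase release luminescence | Assay system: Log-phase Cryptococcus neoformans yeast cells | Input: Cells at 5 × 10^6 per mL | Buffer or medium: Fresh YPD growth medium | Compound: Single dose | Schedule: Static 4 h at 37 °C with compound, 1 h detection | Controls: Clomiphene | Read-out: Luminescence rise reflecting yeast cell lysis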
CFTR F508del cor: correctors of CFTR F508del function in bronchial epithelial cells. CFBE cells, YFP halide quenching; stimulated with forskolin plus potentiator P3; % fluorescence drop versus neutral controls. activity (quench increase), % at 7.58 µM. 350,000 compounds, 0.36% hits;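 active means mean added fluorescence quench of at least 8% versus neutral control, with both replicates also reaching 8%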;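 further: cells transiently co-express mutant CFTR-F508del with the halide-sensitive YFP; corrector assay measuring rescue of mutant channel to the surface after 24 h compound exposure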
rRNA inh HTS: inhibitors of bacterial rRNA selective over humanized ribosomes | E. coli WT GFP vs humanized-ribosome RFP mutants, fluorescence, 24 h; hits give low values; DMSO median 0, no signal -100 | GFP signal change (wild-type ribosome), % (no concentration beside the values) | 350,000 compounds, 1.6% hits | AID 720706;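 active means significant combined selectivity score with lowered wild-type GFP, culture density cut under 30%, mutant RFP and density less affected; inactive means any of these conditions unmet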
* hit, by the source's call. Most compounds without a hit are left out; they make up all but 1.7% or so of the library.

How did COCC(=O)N1CC2(CN[C@H](CO)c3c2c2ccc(OC)cc2n3C)C1 do in these assays?
CFTR F508del cor: 0; rRNA inh HTS: 3

What do the screens show for `Cn1c(=O)c([N+](=O)[O-])c(N2CCSCC2)c2ccccc21`?
CaV13 ICDI inh: -5; Cneo AK release: -1; CFTR F508del cor: 3; rRNA inh HTS: 16

How did CCN(C(=O)c1ccc(Cl)c([N+](=O)[O-])c1)c1ccccc1 do in these assays?
CaV13 ICDI inh: -7; CFTR F508del cor: -2; rRNA inh HTS: -1

How did Cc1cccc(/C=N/n2c(-c3cc(-c4ccccc4)n[nH]3)n[nH]c2=S)c1 do in these assays?
CaV13 ICDI inh: -3; rRNA inh HTS: 8

Results for CN1C(=O)c2cc(NS(C)(=O)=O)ccc2OC[C@H]2O[C@@H](CC(=O)NCc3ccc(-c4ccccc4)cc3)CC[C@H]21 ?
Cneo AK release: -3; rRNA inh HTS: -9

Results for CCn1c(=S)sc2c(=O)n(CC(=O)Nc3ccc(Cl)cc3)c(C)nc21 ?
CaV13 ICDI inh: -3; Cneo AK release: -1; CFTR F508del cor: 0; rRNA inh HTS: -20*

What do the screens show for `CN(C)CCNc1ccc2ncn3c4ccc(O)cc4c(=O)c1c23`?
CaV13 ICDI inh: -22; CFTR F508del cor: 21*

Results for CC(C)(C)CC(=O)NC(=S)NCCc1ccccc1 ?
CaV13 ICDI inh: -7; Cneo AK release: 100*; CFTR F508del cor: 2; rRNA inh HTS: -49

How did O=C(C[C@@H]1CC[C@H](NC(=O)C2CC2)[C@H](CO)O1)NCC1CC1 do in these assays?
Cneo AK release: -1; CFTR F508del cor: 1; rRNA inh HTS: 2

How did CCOc1ccc2nc(NC(=O)C34CC5CC(CC(NC(C)=O)(C5)C3)C4)sc2c1 do in these assays?
CaV13 ICDI inh: -10; Cneo AK release: -4; CFTR F508del cor: 0; rRNA inh HTS: -33*

How did CC1CCN(Cc2cc(=O)oc3ccc4ccccc4c23)CC1 do in these assays?
CaV13 ICDI inh: -4; CFTR F508del cor: 0; rRNA inh HTS: -23*

How did COc1ccc2c3c(n(C)c2c1)[C@@H](CO)N(S(C)(=O)=O)CC31CCN(Cc2cccnc2)CC1 do in these assays?
CFTR F508del cor: 0; rRNA inh HTS: -3

How did O=C(NC1CCN(Cc2ccccc2)CC1)c1cc(S(=O)(=O)N2CCOCC2)ccc1Cl do in these assays?
CaV13 ICDI inh: -19; Cneo AK release: 2; CFTR F508del cor: 15*; rRNA inh HTS: 2

How did C[C@H]1CN([C@@H](C)CO)C(=O)c2cc(NS(C)(=O)=O)ccc2O[C@H]1CN(C)S(=O)(=O)c1cccs1 do in these assays?
Cneo AK release: -1; CFTR F508del cor: 4; rRNA inh HTS: 2

How did Cc1ccc(-c2csc(NCCn3c(-c4ccncc4)nc4ccccc43)n2)cc1 do in these assays?
CaV13 ICDI inh: -7; Cneo AK release: 0; CFTR F508del cor: 2; rRNA inh HTS: -21*

Results for Cc1nn(-c2ccccc2)c2ncc(C(=O)c3cc(Cl)ccc3O)cc12 ?
CaV13 ICDI inh: -2; Cneo AK release: -1

What do the screens show for `COc1ccccc1S(=O)(=O)N[C@H]1CC[C@H](CC(=O)NCc2cc(F)cc(F)c2)O[C@H]1CO`?
CFTR F508del cor: -3; rRNA inh HTS: 3

How did N=C1/C(=C/c2coc3ccccc3c2=O)C(=O)N=C2SC(c3ccco3)=NN12 do in these assays?
Cneo AK release: -1

How did CCOC(=O)C1CCCN(C(=O)C(=O)Nc2ccc3nc4n(c(=O)c3c2)CCCCC4)C1 (stereo not drawn) do in these assays?
CaV13 ICDI inh: -7; Cneo AK release: 1; CFTR F508del cor: 2; rRNA inh HTS: -17*

What do the screens show for `COc1cc(C(c2sc3nc(C)nn3c2O)N2CCN(c3ccccc3)CC2)cc(OC)c1OC` (stereo not drawn)?
CaV13 ICDI inh: -3; Cneo AK release: 3; CFTR F508del cor: 8.5*; rRNA inh HTS: 3

How did CC(C)Cn1c(=O)c(C(=O)Nc2ccncc2)c(O)c2ccccc21 do in these assays?
CaV13 ICDI inh: -1; Cneo AK release: -2; CFTR F508del cor: 3; rRNA inh HTS: -26*

Results for N=c1oc2cc(O)ccc2cc1C(=O)Nc1nc2ccccc2s1 ?
CaV13 ICDI inh: 81*; rRNA inh HTS: -30

What do the screens show for `COc1cc(C)cc(C(=O)C=Cc2ccccc2)c1O`?
CaV13 ICDI inh: -6; Cneo AK release: 2; CFTR F508del cor: 3; rRNA inh HTS: -52*

How did COC(=O)c1sccc1NC(=O)CC1C(=O)NCCN1C(=O)c1ccccc1 (stereo not drawn) do in these assays?
CaV13 ICDI inh: -20; Cneo AK release: -1; CFTR F508del cor: -2; rRNA inh HTS: 16

What do the screens show for `CC(=O)OCCn1c2nc(=O)[nH]c(=O)c-2nc2cc(C)c(C)cc21`?
CaV13 ICDI inh: -77; Cneo AK release: 1; CFTR F508del cor: 18*; rRNA inh HTS: 89

How did Cc1cccc(CCNC(=O)c2oc3c(C)c(C)ccc3c2C)n1 do in these assays?
CaV13 ICDI inh: -21; Cneo AK release: 3; CFTR F508del cor: -3; rRNA inh HTS: -23

Results for COc1ccc(C2=Nn3c(nnc3-c3ccccc3)SC2)cc1OC ?
CaV13 ICDI inh: -4; rRNA inh HTS: 10

How did Cc1nn(C)c(C)c1/C=C/C(=O)O do in these assays?
CaV13 ICDI inh: -3; Cneo AK release: 5; CFTR F508del cor: 13*; rRNA inh HTS: 10

What do the screens show for `CNC[C@H]1Oc2ncc(Br)cc2C(=O)N([C@@H](C)CO)C[C@@H]1C`?
CFTR F508del cor: -5; rRNA inh HTS: 3

What do the screens show for `N#C/C(=C\c1ccc(O)cc1)c1nc2ccccc2o1`?
CaV13 ICDI inh: -31; Cneo AK release: -6; CFTR F508del cor: 2; rRNA inh HTS: -35*

What do the screens show for `Cc1nn(CC(=O)O)c(C)c1Cl`?
Cneo AK release: 3

How did CC(=O)OCCn1c(C)[n+](CCOC(C)=O)c2cc(Cl)c(Cl)cc21 do in these assays?
CaV13 ICDI inh: 8; CFTR F508del cor: 0; rRNA inh HTS: 11

Results for O=C(Cc1ccccc1)N[C@H]1C=C[C@H](CC(=O)N2CCOCC2)O[C@@H]1CO ?
Cneo AK release: -2; CFTR F508del cor: -1; rRNA inh HTS: 0

Results for O=C(/C=C\Nc1ccc(S(=O)(=O)Nc2ncccn2)cc1)c1cccc2ccccc12 ?
CaV13 ICDI inh: -5; CFTR F508del cor: -3; rRNA inh HTS: -20*

Results for Nc1ccccc1C(=O)NNc1c2ccccc2nc2ccccc12 ?
CaV13 ICDI inh: -13; Cneo AK release: -5; CFTR F508del cor: -3; rRNA inh HTS: -20*
